In ChEMBL document CHEMBL4038305, “Benzoxaborole Antimalarial Agents. Part 5. Lead Optimization of Novel Amide Pyrazinyloxy Benzoxaboroles and Identification of a Preclinical Candidate” (J Med Chem, 2017):

Columns and labels:
[1] = test system: Plasmodium berghei; test: Antimalarial activity against Plasmodium berghei infected in Swiss Webster mouse assessed as mouse survival rate at 1.1 mg/kg administered once daily via oral gavage for 4 consecutive days beginning 1 hr after infection measured on day 5 post infection relative to control; type: functional
Summary of the method: (§1)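 Mice given an intraperitoneal injection of P. berghei-infected erythrocytes taken from a previously infected animal. Oral dosing once daily for 4 consecutive days, starting 1 h after infection. Vehicle: polyethylene glycol 300/propylene glycol/water (weight ratio 55/25/20). Percent survival recorded daily from day 4 to day 20. Chloroquine 30 mg/kg and vehicle-only groups served as controls.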

[2] = test system: Plasmodium berghei; test: Antimalarial activity against Plasmodium berghei infected in Swiss Webster mouse assessed as mouse survival rate at 200 mg/kg administered once daily via oral gavage for 4 consecutive days beginning 1 hr after infection measured on day 6 post infection relative to control; type: functional
Summary of the method: (§2)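 P. berghei-infected erythrocytes taken from a previously infected mouse were injected intraperitoneally. Oral dosing, once daily for 4 consecutive days, began 1 h after infection, in polyethylene glycol 300/propylene glycol/water (55/25/20 by weight). Chloroquine at 30 mg/kg was the positive control, with a vehicle-only group. Percent survival was recorded daily from day 4 to day 20.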

[3] = test system: Plasmodium berghei; test: Antimalarial activity against Plasmodium berghei infected in Swiss Webster mouse assessed as mouse survival rate at 200 mg/kg administered once daily via oral gavage for 4 consecutive days beginning 1 hr after infection measured on day 15 post infection relative to control; type: functional; summary of the method: as §2
[4] = test system: Plasmodium berghei; test: Antimalarial activity against Plasmodium berghei infected in Swiss Webster mouse assessed as mouse survival rate at 100 mg/kg administered once daily via oral gavage for 4 consecutive days beginning 1 hr after infection measured on day 17 post infection relative to control; type: functional; summary of the method: as §1
[5] = test system: Plasmodium berghei; test: Antimalarial activity against Plasmodium berghei infected in Swiss Webster mouse assessed as mouse survival rate at 1.1 mg/kg administered once daily via oral gavage for 4 consecutive days beginning 1 hr after infection measured on day 4 post infection relative to control; type: functional; summary of the method: as §1
[6] = test system: Plasmodium berghei; test: Antimalarial activity against Plasmodium berghei infected in Swiss Webster mouse assessed as mouse survival rate at 200 mg/kg administered once daily via oral gavage for 4 consecutive days beginning 1 hr after infection measured on day 10 post infection relative to control; type: functional; summary of the method: as §2
[7] = test system: Plasmodium berghei; test: Antimalarial activity against Plasmodium berghei infected in Swiss Webster mouse assessed as mouse survival rate at 100 mg/kg administered once daily via oral gavage for 4 consecutive days beginning 1 hr after infection measured on day 20 post infection relative to control; type: functional; summary of the method: as §1
[8] = test system: Plasmodium berghei; test: Antimalarial activity against Plasmodium berghei infected in Swiss Webster mouse assessed as mouse survival rate at 200 mg/kg administered once daily via oral gavage for 4 consecutive days beginning 1 hr after infection measured from day 16 to day 19 post infection relative to control; type: functional; summary of the method: as §2
[9] = test system: Plasmodium berghei; test: Antimalarial activity against Plasmodium berghei infected in Swiss Webster mouse assessed as mouse survival rate at 200 mg/kg administered once daily via oral gavage for 4 consecutive days beginning 1 hr after infection measured on day 8 post infection relative to control; type: functional; summary of the method: as §2
[10] = test system: Plasmodium berghei; test: Antimalarial activity against Plasmodium berghei infected in Swiss Webster mouse assessed as mouse survival rate at 200 mg/kg administered once daily via oral gavage for 4 consecutive days beginning 1 hr after infection measured on day 11 post infection relative to control; type: functional; summary of the method: as §2
[11] = test system: Plasmodium berghei; test: Antimalarial activity against Plasmodium berghei infected in Swiss Webster mouse assessed as mouse survival rate at 200 mg/kg administered once daily via oral gavage for 4 consecutive days beginning 1 hr after infection measured on day 5 post infection relative to control; type: functional; summary of the method: as §2
[12] = test system: Plasmodium berghei; test: Antimalarial activity against Plasmodium berghei infected in Swiss Webster mouse assessed as mouse survival rate at 200 mg/kg administered once daily via oral gavage for 4 consecutive days beginning 1 hr after infection measured on day 14 post infection relative to control; type: functional; summary of the method: as §2
[13] = test system: Plasmodium berghei; test: Antimalarial activity against Plasmodium berghei infected in Swiss Webster mouse assessed as mouse survival rate at 200 mg/kg administered once daily via oral gavage for 4 consecutive days beginning 1 hr after infection measured on day 12 post infection relative to control; type: functional; summary of the method: as §2
[14] = test system: Plasmodium berghei; test: Antimalarial activity against Plasmodium berghei infected in Swiss Webster mouse assessed as mouse survival rate at 1.1 mg/kg administered once daily via oral gavage for 4 consecutive days beginning 1 hr after infection measured on day 7 post infection relative to control; type: functional; summary of the method: as §1
[15] = test system: Plasmodium berghei; test: Antimalarial activity against Plasmodium berghei infected in Swiss Webster mouse assessed as mouse survival rate at 200 mg/kg administered once daily via oral gavage for 4 consecutive days beginning 1 hr after infection measured on day 4 post infection relative to control; type: functional; summary of the method: as §2
[16] = test system: Plasmodium berghei; test: Antimalarial activity against Plasmodium berghei infected in Swiss Webster mouse assessed as mouse survival rate at 11 mg/kg administered once daily via oral gavage for 4 consecutive days beginning 1 hr after infection measured on day 9 post infection relative to control; type: functional; summary of the method: as §2
[17] = test system: Plasmodium berghei; test: Antimalarial activity against Plasmodium berghei infected in Swiss Webster mouse assessed as mouse survival rate at 200 mg/kg administered once daily via oral gavage for 4 consecutive days beginning 1 hr after infection measured on day 13 post infection relative to control; type: functional; summary of the method: as §2
[18] = test system: Plasmodium berghei; test: Antimalarial activity against Plasmodium berghei infected in Swiss Webster mouse assessed as mouse survival rate at 200 mg/kg administered once daily via oral gavage for 4 consecutive days beginning 1 hr after infection measured on day 7 post infection relative to control; type: functional; summary of the method: as §2
[19] = test system: Plasmodium berghei; test: Antimalarial activity against Plasmodium berghei infected in Swiss Webster mouse assessed as mouse survival rate at 200 mg/kg administered once daily via oral gavage for 4 consecutive days beginning 1 hr after infection measured on day 20 post infection relative to control; type: functional; summary of the method: as §2
[20] = Clearance in CD1 mouse at 5 mg/kg, iv by HPLC/MS analysis; type: ADME, organism-based; conditions: in vivo
Summary of the method: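 Female CD-1 mice, male SD rats and beagle dogs received 5 mg/kg either iv or by oral gavage. Vehicle was PEG 300/propylene glycol/water (55/25/20, pH 6). Blood was sampled and drug measured by HPLC-MS/MS.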

[21] = AUC (0 to infinity) in CD1 mouse at 5 mg/kg, po via gavage by HPLC/MS analysis; type: ADME, organism-based; parameters: dose 5 mg/kg, time infinity, route oral; conditions: in vivo
[22] = Tmax in CD1 mouse plasma at 5 mg/kg, po via gavage by HPLC/MS analysis; type: ADME, organism-based
Summary of the method: (§3)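 Female CD-1 mice, male SD rats or beagle dogs given 5 mg/kg by iv injection or oral gavage. Formulation was PEG300/propylene glycol/water 55/25/20, pH 6. Blood samples analysed by HPLC–MS/MS; parameters include AUC0-inf extrapolated to infinity and terminal half-life.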

[23] = AUC (0 to infinity) in CD1 mouse at 5 mg/kg, iv by HPLC/MS analysis; type: ADME, organism-based; parameters: dose 5 mg/kg, time infinity, route intravenous; conditions: in vivo
[24] = Terminal half life in CD1 mouse at 5 mg/kg, po via gavage by HPLC/MS analysis; type: ADME, organism-based; conditions: in vivo, read-out: beta t1/2 (converted); summary of the method: as §3
[25] = Volume of distribution at steady state in CD1 mouse at 5 mg/kg, iv by HPLC/MS analysis; type: ADME, organism-based; conditions: in vivo, read-out: Vdss; summary of the method: as §3
[26] = Terminal half life in CD1 mouse at 5 mg/kg, iv by HPLC/MS analysis; type: ADME, organism-based; conditions: in vivo, read-out: beta t1/2 (converted); summary of the method: as §3
[27] = test system: Plasmodium falciparum; test: Antimalarial activity against Plasmodium falciparum 3D7 0087/N9 infected in NOD/SCID IL2R gamma null mouse assessed as compound concentration in whole blood require to reduce parasitemia in peripheral blood administered once daily via oral gavage for 4 consecutive days measured on day 7 post infection; type: functional

| SMILES | survival at 200 mg/kg [2] [%] | survival at 200 mg/kg [3] [%] | survival at 200 mg/kg [6] [%] | survival at 100 mg/kg [7] [%] | survival at 200 mg/kg [9] [%] | survival at 200 mg/kg [10] [%] | survival at 200 mg/kg [11] [%] | survival at 200 mg/kg [12] [%] | survival at 200 mg/kg [13] [%] | survival at 200 mg/kg [15] [%] | survival at 200 mg/kg [17] [%] | survival at 200 mg/kg [18] [%] | survival at 200 mg/kg [19] [%] | clearance [20] [mL/min/kg] | AUC(0-inf) [21] [ng·h/mL] | Tmax [22] [h] | AUC(0-inf) [23] [ng·h/mL] | half-life [24] [h] | Vd [25] [L/kg] | half-life [26] [h] | other results |
| --- | --- | --- | --- | --- | --- | --- | --- | --- | --- | --- | --- | --- | --- | --- | --- | --- | --- | --- | --- | --- | --- |
| Cc1c(Oc2cnc(C(=O)N3CC(O)(C(C)C)C3)cn2)ccc2c1B(O)OC2 | 100 | 100 | 100 | 80 | 100 | 100 | 100 | 100 | 100 | 100 | 100 | 100 | 100 |  |  |  |  |  |  |  | survival at 1.1 mg/kg [1]: 100%; survival at 100 mg/kg [4]: 100%; survival at 1.1 mg/kg [5]: 100%; survival at 200 mg/kg [8]: 100%; survival at 1.1 mg/kg [14]: 0%; survival at 11 mg/kg [16]: 60% |
| Cc1c(Oc2cnc(C(=O)N[C@@H](CO)CC(F)(F)F)cn2)ccc2c1B(O)OC2 |  |  |  |  |  |  |  |  |  |  |  |  |  | 3.97 | 13400 | 1 | 21000 | 3 | 0.741 | 3 |  |
| Cc1c(Oc2cnc(C(=O)NC(C)CO)cn2)ccc2c1B(O)OC2 (centres undefined) |  |  |  |  |  |  |  |  |  |  |  |  |  | 2.13 | 33000 | 1 | 39000 | 2.7 | 0.603 | 3.1 |  |
| CCC1(O)CN(C(=O)c2cnc(Oc3ccc4c(c3C)B(O)OC4)cn2)C1 | 100 | 100 | 100 |  | 100 | 100 | 100 | 100 | 100 | 100 | 100 | 100 | 80 |  |  |  |  |  |  |  | AUCED90 [27]: 1.6 µg.hr/ml/day; survival at 200 mg/kg [8]: 80% |
| Cc1c(Oc2cnc(C(=O)NCCO)cn2)ccc2c1B(O)OC2 | 100 |  | 0 |  | 80 |  | 100 |  |  | 100 |  | 100 |  | 2.65 | 29600 | 1 | 31400 | 3 | 0.636 | 3 |  |
| CCCC1(O)CN(C(=O)c2cnc(Oc3ccc4c(c3C)B(O)OC4)cn2)C1 | 100 | 100 | 100 | 0 | 100 | 100 | 100 | 100 | 100 | 100 | 100 | 100 | 0 |  |  |  |  |  |  |  | survival at 11 mg/kg [16]: 0% |
| Cc1c(Oc2cnc(C(=O)N3CC(C)(O)C3)cn2)ccc2c1B(O)OC2 |  |  |  |  |  |  |  |  |  |  |  |  |  | 4.07 | 20700 | 0.5 | 20500 | 6.8 | 0.888 | 7.1 | survival at 100 mg/kg [4]: 0%; AUCED90 [27]: 1.4 µg.hr/ml/day; survival at 11 mg/kg [16]: 0% |
| CCC[C@H](CO)NC(=O)c1cnc(Oc2ccc3c(c2C)B(O)OC3)cn1 | 100 | 100 | 100 |  | 100 | 100 | 100 | 100 | 100 | 100 | 100 | 100 | 100 | 4.05 | 21600 | 0.5 | 20500 | 4.5 | 0.874 | 4.2 | AUCED90 [27]: 7.45 µg.hr/ml/day; survival at 200 mg/kg [8]: 100% |
| Cc1c(Oc2cnc(C(=O)N3CC(O)(C(F)(F)F)C3)cn2)ccc2c1B(O)OC2 |  |  |  | 100 |  |  |  |  |  |  |  |  |  |  |  |  |  |  |  |  | survival at 1.1 mg/kg [1]: 100%; survival at 1.1 mg/kg [5]: 100%; survival at 1.1 mg/kg [14]: 0% |
